Rows were chosen to be rich in hits. Some 3% of all compounds tested hit in one or more screens of this group.
Kir21 block: inhibitors of mouse Kir2.1 inward-rectifier potassium channel; Inward rectifier potassium channel 2 (Mus musculus), P35561; HEK293-Kir2.1, FluxOR thallium flux fluorescence; active compounds read low; B-score at 10 µM; 0.85% of 310,000 active; AID 1672, 2009;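 active = fluorescence ratio B-score at or below minus 3 SD of library scores, with starting-brightness B-score within 2 SD, cut at about -4.2 in these data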;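 note: channel flux triggered by added potassium and thallium sulfate stimulus; B-score of peak minus minimum fluorescence over baseline after thallium stimulus; more negative B-score means stronger Kir2.1 block with less thallium influx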
TMEM16A inh: TMEM16A chloride channel inhibitors, primary screen, cell-based, HTS | normalized B-score (activity score, 25-100; higher = stronger inhibition) at 10 µM | 1.2% of 310,000 active | HEK293 TMEM16A/YFP iodide influx fluorescence, ionomycin;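 active = ratio plate-corrected score three or more library SD toward inhibition, starting fluorescence score within five deviations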;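 note: score derived from kinetic fluorescence span divided by baseline fluorescence per well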
TMEM16A act: TMEM16A chloride channel activators or potentiators, primary screen, cell-based, HTS. 0.3% of 340,000 active. AID 623877, 2012. Anoctamin-1 (Mus musculus), Q8BHY3. HEK293 TMEM16A/YFP-H148Q/I152L, iodide quench fluorescence; active compounds read low. B-score at 10 µM;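 active = fluorescence-ratio B-score plate-corrected deviation score at least 3 library SD below zero, with starting fluorescence score within 5 deviations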;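 note: channel opened by trigger with iodide after compound preincubation; score built on the fluorescence ratio of max minus min over baseline; more negative score means more quench and so TMEM16A activation or potentiation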
DNA FID counter: compounds displacing fluorescent DNA intercalator, primary screen, artefact control for HCV NS3 helicase inhibitor project, biochemical, FID fluorescence; DNA fluorescent intercalator displacement; inhibition, % at 7.9 µM; 0.17% of 290,000 active; in the data active = inhibition above about 37%;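 note: 0% = vehicle and 100% = reference compound; higher means more ethidium bromide displaced from hairpin DNA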
SR-BI HDL uptake: inhibitors of SR-BI mediated HDL lipid uptake, primary screen, ldlA[mSR-BI] cells, fluorescence, single point. Scavenger receptor class B member 1 (Mus musculus), Q61009. ldlA[mSR-BI] CHO cells, DiI-HDL uptake fluorescence, 3 h. inhibition, % at 12.5 µM. 0.96% of 320,000 active. AID 488896, 2010;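 active = mean replicate inhibition of at least 70% and a set share of replicates each scoring 70 or more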;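 note: 0% = median of neutral control wells and 100% = median of positive control wells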
Target sequence (Q61009 whole entry, looked up): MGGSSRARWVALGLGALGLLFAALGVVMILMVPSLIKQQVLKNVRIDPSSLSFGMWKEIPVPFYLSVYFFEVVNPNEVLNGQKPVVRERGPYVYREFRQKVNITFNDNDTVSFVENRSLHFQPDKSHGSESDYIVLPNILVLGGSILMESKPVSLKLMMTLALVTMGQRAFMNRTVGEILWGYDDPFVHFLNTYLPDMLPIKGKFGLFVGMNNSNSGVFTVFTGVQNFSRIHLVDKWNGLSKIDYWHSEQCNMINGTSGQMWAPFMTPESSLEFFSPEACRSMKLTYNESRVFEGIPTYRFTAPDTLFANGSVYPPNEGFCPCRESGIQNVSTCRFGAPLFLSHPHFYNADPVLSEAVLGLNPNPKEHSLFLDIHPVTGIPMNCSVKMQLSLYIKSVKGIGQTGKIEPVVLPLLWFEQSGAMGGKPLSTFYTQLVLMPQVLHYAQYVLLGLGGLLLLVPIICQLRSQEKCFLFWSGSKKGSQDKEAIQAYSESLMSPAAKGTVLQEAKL
SR-BI uptake up: activators of SR-BI mediated DiI-HDL uptake, primary screen, ldlA[mSR-BI] CHO cells, DiI fluorescence; AID 504775, 2011; activation, % at 12.5 µM; 0.096% of 320,000 active; 3 h; 100 = double the neutral-control signal;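 active = mean replicate activation of at least 60% and every replicate at or above 60%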;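 note: 0% = median plate neutral-control signal and 100% = twice that signal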
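Material – SR-BI-overexpressing, LDLR-lacking CHO cells · Medium – BSA-supplemented, HEPES-buffered Ham's F12, pH 7.4 · Doses – single concentration · Times – compound with DiI-HDL co-incubation, 3 h at 37 °C · Measured by – bottom-read fluorescence, 550/595 nm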
The depositor's hits bear a star; i = inactive; / = no result shown.

SMILES | Kir21 block | TMEM16A inh | TMEM16A act | DNA FID counter | SR-BI HDL uptake | SR-BI uptake up
Cc1ccc2sc(NNC(=O)c3cc(=O)c4ccccc4o3)nc2c1C | -0.55 | 100* | i | -12 | 43 | -43
O=C(CCc1nc(-c2ccccc2F)no1)Nc1ccc(Oc2ccccc2)cc1 | 0.71 | 100* | i | -5 | 16 | -16
COc1ccc(NS(=O)(=O)c2cccc(C(=O)NNC(=O)c3ccccc3OC)c2)cc1 | -0.03 | i | i | / | 5 | -5
O=C(O)/C=C/c1cn(Cc2ccccc2Cl)nc1-c1ccccc1 | 1.7 | i | i | -36 | -21 | 21
CC(=O)Nc1c(NCC(C)C)c2ccccc2oc1=O | 0.05 | i | i | -1 | -4 | 4
CCCNC(=O)c1ccccc1NS(=O)(=O)c1ccc(OC)c(OC)c1 | 2.1 | i | i | 2 | -14 | 14
O=C(NCc1ccccn1)c1cn(CCc2ccccc2)nn1 | 0.64 | i | / | -7 | -25 | 25
O=C1NC(=S)S/C1=C\c1cccc([N+](=O)[O-])c1 | / | / | i | / | -15 | 15
COCCCNC(=O)Cc1c(C)c2c(cc(C)c3c(C(C)(C)C)coc32)oc1=O | -1.1 | i | i | -38 | 27 | -27
CCC(=O)NC(=S)Nc1cccc(NC(=O)c2ccc(Cl)cc2Cl)c1 | 1 | i | i | 5 | 81* | -81
COc1ccc(CCNc2cc(C)nc3c(-c4ccccc4OC)cnn23)cc1OC | -0.33 | i | i | -28 | 91* | -91
CC1(C)C2CCC1(CS(=O)(=O)NCc1ccc(Cl)cc1Cl)C(=O)C2 (configuration not stated) | -3.3 | i | i | -36 | 16 | -16
COc1ccc(S(=O)(=O)Nc2ccc(S(=O)(=O)Nc3nccs3)cc2)cc1 | 0.77 | i | i | -8 | / | /
CC(=O)Nc1ccccc1OCC(=O)NCCC1=CCCCC1 | -1.2 | i | i | -14 | 2 | -2
O=C(O)c1[nH]c2ccccc2c1NS(=O)(=O)c1ccc(F)cc1 | -0.21 | i | -49* | -20 | -6 | 6
CCOc1ccc(NC(=O)C2CCCN(S(C)(=O)=O)C2)cc1 (configuration not stated) | 0.94 | i | i | -2 | 7 | -7
Cc1cccc(-n2c(N)c(-c3nc4ccccc4n3C)c3nc4ccccc4nc32)c1 | -0.09 | i | i | 3 | 73* | -73
O=C(Nc1ccc(Br)cc1)NC1CCCCCCC1 | 0.66 | i | i | -8 | 24 | -24
C/C(=N\NC(N)=S)C1C2C3CC4C5CC(C42)C1C53 (configuration not stated) | -6* | i | i | -12 | 83* | -83
CNc1sc(C(=O)c2ccc(F)cc2)c(N)c1-c1nc2ccccc2s1 | -0.02 | i | i | 5 | 90* | -90
Cc1cc(NC(=O)CCC(=O)N(Cc2ccc(F)cc2)C(C(=O)NC2CCCC2)c2ccco2)no1 (configuration not stated) | 2.1 | i | i | -47 | / | /
CC(C)NS(=O)(=O)c1ccc(NC(=O)C(C)Oc2ccc(C(=O)c3ccccc3)cc2)cc1 (configuration not stated) | 3.2 | 100* | i | -27 | 4 | -4
Cc1cc(Br)ccc1NC(=S)Nc1cccc([N+](=O)[O-])c1 | -0.99 | 100* | i | 4 | 34 | -34
CCc1cccc(C)c1NC(=O)CSc1n[nH]c(N)n1 | / | / | i | / | -12 | 12
O=C(NN1C(=O)c2cc(Br)ccc2NC1c1cc(Br)cc(Br)c1O)c1ccncc1 (configuration not stated) | -0.26 | i | i | -18 | 7 | -7
SMILES | Kir21 block | TMEM16A inh | TMEM16A act | DNA FID counter | SR-BI HDL uptake | SR-BI uptake up
Cn1nnc2cc(C(=O)NC3CC3)ccc21 | -0.16 | i | -29* | -1 | -9 | 9
Cc1ccc(C(=O)c2cc([N+](=O)[O-])ccc2N2CCOCC2)cc1C | 1.2 | i | i | 1 | 34 | -34
CC(C)(C)C(=O)NC(=S)NNC(=O)c1ccc(-c2ccccc2)cc1 | -1 | 100* | -10* | -25 | / | /
CCOC(=O)c1ccc(NC(=O)CSc2nc(=O)n(CCN3CCOCC3)c3c2CCC3)cc1 | -2.9 | i | i | / | 0 | 0
CC1=NN(c2nc(-c3ccc(C)cc3)cs2)C(=O)C1N=Nc1ccc(C(N)=O)cc1 (configuration not stated) | 1.5 | i | -16* | -1 | 81* | -81
COc1ccc(NS(=O)(=O)c2ccc(NC(=S)NC(=O)C(C)C)cc2)cc1 | -1.4 | 25* | i | -4 | -21 | 21
CCN(CC)C(=O)CC(c1ccc(OC)cc1)c1c(O)cc(OC)cc1OC (configuration not stated) | -0.53 | i | -9.9* | / | -15 | 15
C#CCOCCOCCOCCNc1nc(N2CCN(C(=O)C(Cc3ccc(O)cc3)n3cc(C(N)C(C)CC)nn3)CC2)nc(N2CCN(C(=O)C(Cc3ccc(O)cc3)n3cc(C(N)C(C)CC)nn3)CC2)n1 (configuration not stated) | -0.45 | i | i | 40* | -19 | 19
COc1ccc(NC(=O)c2cn(-c3ccccc3)nc2-c2cc3ccccc3o2)cc1 | -1.8 | i | i | -11 | 81* | -81
COc1cccc(-n2ccnc2SCC(=O)N2CCCc3ccccc32)c1 | -7.5* | i | i | -27 | -2 | 2
O=C(Nc1ccc2c(c1)OCCO2)c1ccc(Cl)c([N+](=O)[O-])c1 | -0.16 | i | i | 7 | -4 | 4
O=C(Nc1nnc(-c2ccc(F)cc2)o1)c1ccc(S(=O)(=O)N2CCOCC2)cc1 | 0.18 | i | i | -35 | -31 | 31
COc1cc(OC)c(NC2=CC(=O)C(=O)c3ccccc32)cc1Cl | -0.35 | i | i | -4 | 102* | -102
O=C(CSc1nc2c(c(C(F)(F)F)n1)CCc1ccccc1-2)NCc1ccco1 | 0.15 | i | i | -3 | 46 | -46
CCCNC1(C(N)=O)CCN(Cc2ccccc2)CC1 | / | / | i | / | -1 | 1
CCc1ccc(-c2cc(C(F)(F)F)n3nc(C(=O)Nc4c(C)nn(Cc5ccccc5C)c4C)cc3n2)s1 | 0.75 | i | i | -2 | 57 | -57
CCOc1ccc(/C=C/C(=O)N(CC)CC(=O)Nc2ccc3c(c2)OCCO3)cc1OCC | -0.03 | i | i | -43 | 74* | -74
Cc1csc(NC(=O)C(C)N2C(=O)c3ccccc3S2(=O)=O)n1 (configuration not stated) | 1.3 | i | i | -5 | -12 | 12
